Experimental data reported in article PMC9382226 (Inorganic chemistry, 2022).
Entries after “also recorded” stand apart in the source; their conditions may differ.

What was measured:
mice = experiment: Ex vivo biodistribution of uranium in mice by ICP-MS; details: for uranium uptake in bone (tibia) / clearance from blood / uranium in soft organs (lung, liver, kidney, spleen): 4 mg/kg intravenous injection, ICP-MS; for uranium uptake in bone (tibia): 30 min, 2 h and 24 h; for stability of the uranium complex in vivo: biodistribution, label is the ligand of the complex
[1] = assay type: binding; details: for k2 (pH 7.4), second-order rate constant for complexation of UO2^2+: TRIS buffer pH 7.4, 25 °C; for k2 (pH 5), second-order rate constant for complexation of UO2^2+: aqueous citrate buffer pH 5, 25 °C
[2] = Ligand protonation constants by semi-batch spectrophotometric titration; assay type: physicochemical; details: 25 °C, I = 0.1 M KCl
Outline: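 Semi-batch spectrophotometric titration of test ligands (those not titrated potentiometrically) at 25 °C, ionic strength 0.1 M with KCl as supporting electrolyte; protonation constants fitted from the titration data; uncertainty given as standard deviation of the last digit.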

[3] = assay type: binding; details: [UO2^2+]tot = 10^−6 M, [L]tot = 10^−5 M, 25 °C, I = 0.1 M KCl
[4] = Ligand protonation constants by potentiometric titration; assay type: physicochemical; details: 25 °C, I = 0.1 M KCl
[5] = Kinetic stability challenge with hydroxyapatite; assay type: physicochemical; details: 2000 equiv. HAP, 0.1 M TRIS, 37 °C, arsenazo III indicator
[6] = Initial pH potentiometric experiments with UO2^2+; assay type: binding; details: lowest electrode-calibrated pH value of 2.4
[7] = Aqueous solubility of the complexes; assay type: physicochemical; details: in words

Compound	uranium uptake in bone (tibia) (mice)	clearance from blood (mice)	uranium in soft organs (lung, liver, kidney, spleen) (mice)	k2 (pH 7.4), second-order rate constant for complexation of UO2^2+ [1] [M^−1 s^−1]	k2 (pH 5), second-order rate constant for complexation of UO2^2+ [1] [M^−1 s^−1]	pUO2 (pH 7.4) = −log[UO2^2+]free [3]	stability of the uranium complex in vivo (mice)	further results
O=C([O-])c1cccc(CNCCNCc2cccc(C(=O)[O-])n2)n1.[O]=[U+2]=[O] [[UO2(dedpa)]]	minimal uptake in the bone	rapidly cleared from the blood	low but detectable values of uranium were found in the lung, liver and kidney					
[O-]c1cccc2ccc(CNCCNCc3ccc4cccc([O-])c4n3)nc12.[O]=[U+2]=[O] [[UO2(hox)]]	minimal uptake in the bone	rapidly cleared from the blood	significant accumulation of uranium in the lungs					
Oc1cccc2ccc(CNC3CCCCC3NCc3ccc4cccc(O)c4n3)nc12 (stereo not drawn) [H2CHXhox]				2850 ± 380	140 ± 5	19.98		pKa1 [2]: 10.95(9); pKa2 [2]: 10.18(2); pKa3 [2]: 8.72(7); pKa4 [2]: 5.37(2)
O=C(O)c1cccc(CNC2CCCCC2NCc2cccc(C(=O)O)n2)n1 (stereo not drawn) [H2CHXdedpa]				1190 ± 150	1320 ± 140	17.72	stable in vivo	pKa1 [4]: 9.39(2); pKa2 [4]: 6.43(6); pKa3 [4]: 3.15(6); pKa4 [4]: 2.40(8)
O.O.O.O.O.O.O=[N+]([O-])O.O=[N+]([O-])O.[O]=[U]=[O] [UO2(NO3)2·6H2O]								original uranium remaining in solution with HAP ([5]; after 12 h): 10%; uranium remaining in solution with HAP ([5]; by 120 h): undetectable
O=C(O)c1cccc(CNCCNCc2cccc(C(=O)O)n2)n1 [H2dedpa]				450 ± 40	420 ± 28	17.46	stable in vivo	pKa1 [4]: 8.95(3); pKa2 [4]: 6.32(6); pKa3 [4]: 3.15(6); pKa4 [4]: 2.28(7); free UO2^2+ present [6]: < 5%
O=C([O-])c1cccc(CNC2CCCCC2NCc2cccc(C(=O)[O-])n2)n1.[O]=[U+2]=[O] (stereo not drawn) [[UO2(CHXdedpa)]]	minimal uptake in the bone	rapidly cleared from the blood	low but detectable values of uranium were found in the lung, liver and kidney					
[O-]c1cccc2ccc(CNC3CCCCC3NCc3ccc4cccc([O-])c4n3)nc12.[O]=[U+2]=[O] (stereo not drawn) [[UO2(CHXhox)]]								lethality upon injection (mice; intravenous injection): precipitation in the circulatory system upon injection causing lethality; aqueous solubility [7]: low solubility in water; also recorded: poor aqueous solubility
Oc1cccc2ccc(CNCCNCc3ccc4cccc(O)c4n3)nc12 [H2hox]				3420 ± 340	73 ± 5	19.80	stable in vivo	pKa1 [2]: 11.0(1); pKa2 [2]: 10.10(8); pKa3 [2]: 8.63(5); pKa4 [2]: 6.1(3)
